Screening results deposited in PubChem BioAssay by Johns Hopkins Ion Channel Center.
Rows were chosen to be rich in hits. Some 2.3% of all compounds tested hit in one or more screens of this group.
TRPC4 agonist – TRPC4 (mouse) channel activation | hit rate 0.49% among 310,000 | Q9QUQ5 | AID 2237 | B-score at 10 µM | HEK293 TRPC4beta/mu-opioid, Fluo4 calcium fluorescence; hits give high values;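 active = B-score above 5 SD of library B-scores, and initial fluorescence ratio not above library mean plus 5 SD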;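 also: positive B-score marks a calcium rise read as TRPC4 activation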
Target sequence (Q9QUQ5 whole entry, looked up): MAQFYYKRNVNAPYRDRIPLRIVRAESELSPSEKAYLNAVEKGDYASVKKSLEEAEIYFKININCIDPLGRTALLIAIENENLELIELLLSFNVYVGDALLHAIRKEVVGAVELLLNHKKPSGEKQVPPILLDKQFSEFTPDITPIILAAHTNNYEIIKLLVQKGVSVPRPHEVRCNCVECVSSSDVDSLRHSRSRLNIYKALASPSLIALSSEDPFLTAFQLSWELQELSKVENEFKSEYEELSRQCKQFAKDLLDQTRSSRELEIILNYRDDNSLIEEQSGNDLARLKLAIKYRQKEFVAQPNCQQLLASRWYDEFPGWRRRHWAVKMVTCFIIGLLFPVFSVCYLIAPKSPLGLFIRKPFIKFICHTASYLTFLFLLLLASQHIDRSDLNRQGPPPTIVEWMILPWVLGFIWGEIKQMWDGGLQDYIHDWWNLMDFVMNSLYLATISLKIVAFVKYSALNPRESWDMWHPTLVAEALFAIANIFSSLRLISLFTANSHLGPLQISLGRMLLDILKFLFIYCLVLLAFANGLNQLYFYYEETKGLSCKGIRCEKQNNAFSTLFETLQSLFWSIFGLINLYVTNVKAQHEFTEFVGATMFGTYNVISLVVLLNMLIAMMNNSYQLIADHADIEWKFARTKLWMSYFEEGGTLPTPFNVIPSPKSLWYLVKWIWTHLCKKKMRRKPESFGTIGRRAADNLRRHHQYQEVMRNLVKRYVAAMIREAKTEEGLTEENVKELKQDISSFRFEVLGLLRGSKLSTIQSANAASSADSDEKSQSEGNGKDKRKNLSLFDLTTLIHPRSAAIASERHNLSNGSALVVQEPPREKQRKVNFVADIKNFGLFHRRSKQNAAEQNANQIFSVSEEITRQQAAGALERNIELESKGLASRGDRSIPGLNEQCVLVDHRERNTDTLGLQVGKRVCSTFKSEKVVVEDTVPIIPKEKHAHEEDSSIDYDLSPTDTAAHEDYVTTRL
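Assay system: HEK293 stable line with TRPC4beta plus mu-opioid receptor. Times: dye 45 min RT, read 110 s. Measured by: kinetic Fluo4 calcium fluorescence. Measure: B score of integrated ratio. Controls: assay buffer as low control, maximal DAMGO as high control.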
TRPC4 PAM – allosterically enhances the mouse TRPC4 cation channel; HEK293 TRPC4beta/mu-opioid, DAMGO EC20, Fluo-4 Ca2+ flux; hits give high values; B-score at 10 µM; hit rate 0.42% among 310,000; AID 2227;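 active = B-score of calcium response area above 5 SD of library B-scores, with initial fluorescence ratio within 5 SD of library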
TRPC6 inhibitor – mouse TRPC6 channel inhibition. Q61143. HEK293-TRPC6, membrane potential dye, ACh-evoked depolarization; hits give low values. B-score at 10 µM. hit rate 1.1% among 310,000;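 active = B-score under library mean minus 3 SD, initial fluorescence not abnormally high, positive integrated signal ratio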;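 also: B-score derived from integrated fluorescence ratio over the kinetic read; more negative B-score means stronger inhibition of depolarization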
TRPC4 inh – blocks the mouse TRPC4 cation channel | HEK293 TRPC4beta/mu-opioid, DAMGO-evoked Fluo4 calcium flux; hits give low values | B-score at 10 µM | hit rate 0.39% among 300,000 | AID 2247;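 active = B-score over 3 SD under the library average, no early fluorescence shift, positive overall ratio signal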
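Assay system – HEK293 line stably carrying TRPC4beta and mu-opioid receptor · Doses – single dose · Detection – Fluo4 calcium-dye fluorescence, kinetic read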
TRPC6 act – activators of mouse TRPC6 channel; Q61143; HEK293-TRPC6 membrane potential dye fluorescence; hits give high values; B-score at 10 µM; hit rate 0.13% among 310,000; AID 2550;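 active = B-score of the integrated fluorescence ratio above library mean plus 3 SD, and starting fluorescence ratio within library mean plus 5 SD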;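 also: higher score means more depolarization so channel activation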
Hits are given with their value; – = inactive.

SMILES | TRPC4 agonist | TRPC4 PAM | TRPC6 inhibitor | TRPC4 inh | TRPC6 act
Fc1ccc(C2CCNCC2COc2ccc3c(c2)OCO3)cc1 (centres undefined) | 102 | – | – | – | –
CCCC(=O)NC(c1ccccc1)c1ccc2cccnc2c1O (centres undefined) | – | – | -5.8 | – | –
CCCCn1c(N)c(N(CC(C)C)C(=O)c2oc3c(Cl)cccc3c2C)c(=O)[nH]c1=O | – | – | – | – | –
COC(=O)N1C(=O)[C@](c2ccsc2)(C(C)C)N1C(=O)OC | – | – | – | – | –
Cn1c(N2CCN(C(=O)Nc3ccc(C(F)(F)F)cc3)CC2)nc2ccccc21 | 94 | – | – | – | –
COC(=O)CC1C(=O)NCCN1C(=O)c1ccc(Cl)cc1 (centres undefined) | – | – | – | – | –
Cc1cc(OCC(=O)N2CCN(c3ccccn3)CC2)cc(C)c1Br | – | – | – | – | –
CC1CCc2c(C(=O)N3CCN(S(=O)(=O)c4cccs4)CC3)csc2C1 (centres undefined) | – | 29 | – | – | –
COc1ccccc1NC(=O)c1cnc(SCC(=O)NCC2CCCO2)n(C)c1=O (centres undefined) | – | – | – | – | –
Cc1ccc(NC(=O)Cn2cnc([N+](=O)[O-])c2)cc1C | – | – | – | – | –
CC1CC(C)CN(CCCNC(=O)c2ccc3c(SCC(=O)O)c4c(nc3c2)CCC4)C1 (centres undefined) | 76 | – | – | – | –
CC(C)c1c(O)nc(SCCN(C)C)[nH]c1=O | – | 35 | – | – | –
CN(C)C(CNC(=O)CCc1nc2ccccc2s1)c1ccccc1 (centres undefined) | – | – | – | -7 | –
CCN(CC)CCn1c(=N)n(CC(O)COc2ccccc2)c2ccccc21 (centres undefined) | – | – | – | -6 | –
Cc1ccccc1OCC(=O)Nc1cc(S(=O)(=O)N2CCCCC2)ccc1N1CCN(C)CC1 | 84 | – | – | – | –
CC(C)C1CC(CCNCc2ccc(N(C)C)cc2)(c2ccccc2)CCO1 (centres undefined) | 100 | – | – | – | –
CCc1cccc(NC(=O)C2CCCN2C(=O)Nc2ccc(C)cc2)c1 (centres undefined) | – | – | – | – | –
O=C(NNC(=S)NC(=O)c1ccccc1[N+](=O)[O-])c1ccccc1Cl | – | – | – | – | –
Cc1ccc(-c2cc(-c3ccccc3)nc(NN)n2)cc1 | – | 12 | – | – | –
CC(=O)Nc1ccc(/C=N/NC(=O)c2cccc(S(=O)(=O)N3CCOCC3)c2)cc1 | – | – | – | – | –
CCCn1c(Nc2ccccc2C)nc2ccccc21 | – | – | – | -5 | –
Cc1ccc(C)c2nc3sc(C(=O)O)cc3cc12 | – | – | – | -7 | –
O=C(NCCCN1CCCC1)c1ccc2c(c1)N(Cc1cccc(Cl)c1)C(=O)c1ccccc1S2=O (centres undefined) | – | – | – | – | –
NC(=O)C[n+]1cccc(CNC(=O)c2ccc(OC(F)F)cc2)c1 | – | – | – | – | –
O=C(c1cc2c(ccc3ccccc32)o1)N1CCN(c2ncc(C(F)(F)F)cc2Cl)CC1 | 80 | – | – | – | –
SMILES | TRPC4 agonist | TRPC4 PAM | TRPC6 inhibitor | TRPC4 inh | TRPC6 act
O=C1CCCC(=O)N1c1ccc(N2CCN(c3ccc([N+](=O)[O-])cc3)CC2)c([N+](=O)[O-])c1 | – | 21 | – | – | –
CC1CCCCC1NC(=O)CCCCn1c(=O)[nH]c2ccsc2c1=O (centres undefined) | – | – | – | – | –
Cc1ccc(SCCN)cc1C | 83 | – | – | – | –
COc1cccc(CNC(=O)Cn2ccc3cc(S(=O)(=O)N4CCC(C)CC4)ccc32)c1 | – | – | – | – | –
CCOC(=O)C1=C(c2ccccc2)NC(=O)NC1c1ccc(O)c(OCC)c1 (centres undefined) | – | – | – | – | –
CCN1CCN(C2=NC(=O)/C(=C/c3ccc(C)o3)S2)CC1 | – | 14 | – | – | –
Cc1ccc(-n2cc(CN3CCN(Cc4nccn4C)CC3)c(-c3ccc(F)cc3)n2)cc1 | – | – | – | – | –
O=C(NCc1ccccc1)C1=C[C@H](c2ccc3c(c2)OCO3)C[C@H](OCc2ccc(CO)cc2)O1 | 211 | – | – | -6 | –
CCc1ccc(/C=C2\SC(=S)N(CCCC(=O)Nc3ccccn3)C2=O)cc1 | – | – | – | – | –
CN(C)CCCN(C(=O)c1ccc(S(=O)(=O)N2CCCC2)cc1)c1nc2c(F)cc(F)cc2s1 | – | – | – | -9 | –
